Assay results as given in ChEMBL document CHEMBL2062375, “Discovery of an orally efficacious inhibitor of anaplastic lymphoma kinase” (J Med Chem, 2012).
Calls of active or inactive are those of the source. No cut-off for these calls is given here.

Tests used:
[1] = Drug level in SCID mouse tumor xenografted with human KARPAS299 cells expressing NPM-ALK at 30 mg/kg, po after 24 hrs by LC-MS/MS analysis; type: ADME, organism-based, Neoplasm, KARPAS-299; design: dose 30 mg/kg, route oral; settings: read-out: Drug uptake
[2] = Plasma concentration in SCID mouse xenografted with human KARPAS299 cells expressing NPM-ALK at 30 mg/kg, po after 12 hrs by LC-MS/MS analysis; type: ADME, organism-based, KARPAS-299; design: dose 30 mg/kg, route oral
Outline: (§1)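 Pharmacodynamic study: SCID mice bearing subcutaneous Karpas-299 xenografts given single 30 mg/kg oral dose; plasma drug levels measured by LCMS/MS, reported as mean ± SEM.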

[3] = Half life in CD-1 mouse at 1 mg/kg, iv; type: ADME, organism-based; design: dose 1 mg/kg, route intravenous; settings: in vivo
Outline: (§2)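 Mouse PK. IV via the lateral tail vein in 3% DMSO/30% Solutol/67% PBS, or oral gavage in 100% PEG400, 100 μL dose volume, after an overnight fast. Trunk blood was taken from three mice per time point over 6 h. Plasma was acetonitrile-precipitated and analysed by LC-MS/MS. Parameters were derived noncompartmentally.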

[4] = Drug level in SCID mouse tumor xenografted with human KARPAS299 cells expressing NPM-ALK at 30 mg/kg, po after 2 hrs by LC-MS/MS analysis; type: ADME, organism-based, Neoplasm, KARPAS-299; design: dose 30 mg/kg, route oral; settings: read-out: Drug uptake
[5] = Plasma clearance in SCID mouse at 1 mg/kg, iv; type: ADME, organism-based; design: dose 1 mg/kg, route intravenous
Outline: (§3)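 Mouse IV PK: lateral tail vein dosing, 100 μL in 3% DMSO/30% Solutol/67% PBS; trunk blood from three mice per time point over 6 h. Plasma precipitated with acetonitrile, drug quantified by LCMS/MS against internal standard; noncompartmental analysis.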

[6] = AUC in cynomolgus monkey at 1 mg/kg, iv; type: ADME, organism-based, Macaca fascicularis; design: dose 1 mg/kg, route intravenous; settings: plasma
Outline: (§4)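 Dog and monkey PK. IV 0.5 mL/kg in 40% HPβCD via the saphenous vein. Oral dosing was 1 mL/kg by gavage in dogs and 2 mL/kg by nasogastric tube in monkeys, after an overnight fast. Serial femoral-vein blood was taken into heparin over 24 h. Plasma was acetonitrile-precipitated and analysed by LC-MS/MS. Parameters were noncompartmental, n = 3, mean ± SEM.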

[7] = biological target: T1, Ribosomal protein S6 kinase alpha-1 (Homo sapiens, UniProt Q15418); assay: Inhibition of human Rsk1
Outline: (§5)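 Millipore KinaseProfiler activity assays on a 259-kinase panel; kinases inhibited by ≥90% at 1 μM then taken to full IC50 determination.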

[8] = biological target: Ribosomal protein S6 kinase alpha-6 (Homo sapiens, UniProt Q9UK32); settings: 1 uM
[9] = biological target: Protein-tyrosine kinase 6 (Homo sapiens, UniProt Q13882); assay: Inhibition of human BRK
[10] = biological target: NUAK family SNF1-like kinase 1 (Homo sapiens) (UniProt O60285); settings: 1 uM
[11] = Half life in cynomolgus monkey at 10 mg/kg, po; type: ADME, organism-based, Macaca fascicularis; design: dose 10 mg/kg, route oral; settings: in vivo; outline: as §4
[12] = Cmax in rat at 55 mg/kg, po; type: ADME, organism-based; design: dose 55 mg/kg, route oral; settings: in vivo
Outline: (§6)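 Rat oral dose escalation at 10, 30, 55 and 100 mg/kg. Gavage at 5 mL/kg in 40% HPβCD after an overnight fast. Serial tail-vein blood was drawn into heparinized tubes. Plasma was protein-precipitated with acetonitrile and assayed by LC-MS/MS. Cmax and AUC0–12 were derived noncompartmentally; n = 2 at 10 mg/kg.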

[13] = Half life in Beagle dog at 1 mg/kg, iv; type: ADME, organism-based, Canis lupus familiaris; design: dose 1 mg/kg, route intravenous; settings: in vivo; outline: as §4
[14] = Half life in SCID mouse at 10 mg/kg, po; type: ADME, organism-based; design: dose 10 mg/kg, route oral; settings: in vivo; outline: as §2
[15] = Half life in Beagle dog at 10 mg/kg, po; type: ADME, organism-based, Canis lupus familiaris; design: dose 10 mg/kg, route oral; settings: in vivo; outline: as §4
[16] = biological target: ALK tyrosine kinase receptor (Homo sapiens, UniProt Q9UM73); assay: Inhibition of ALK tyrosine phosphorylation in human Karpas-299 cells after 2 hrs in presence of mouse plasma; type: cell-based
[17] = AUC in Beagle dog at 1 mg/kg, iv; type: ADME, organism-based, Canis lupus familiaris; design: dose 1 mg/kg, route intravenous; settings: plasma; outline: as §4
[18] = AUC (0 to 12 hrs) in rat 55 mg/kg, po; type: ADME, organism-based; design: time < 12 hr, dose 55 mg/kg, route oral; settings: plasma; outline: as §6
[19] = biological target: Mitogen-activated protein kinase 8 (Homo sapiens, UniProt P45983); assay: Inhibition of human JNK1alpha1; outline: as §5
[20] = Oral bioavailability in Sprague-Dawley rat at 10 mg/kg; type: ADME, organism-based; settings: in vivo
Outline: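 PK: overnight-fasted animals. Rat oral gavage 5 mL/kg in 40% HPβCD, serial tail-vein blood over 6 h. Dog oral gavage 1 mL/kg, monkey nasogastric 2 mL/kg, femoral-vein blood over 24 h. Plasma protein-precipitated with acetonitrile, LCMS/MS with internal standard; noncompartmental analysis, individual animals n = 3, mean ± SEM.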

[21] = Volume of distribution in Beagle dog at 1 mg/kg, iv; type: ADME, organism-based, Canis lupus familiaris; design: dose 1 mg/kg, route intravenous; settings: in vivo
Outline: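 IV PK: rats via lateral tail vein (1 mL/kg; 3% DMSO/30% Solutol/67% PBS), serial tail-vein blood over 6 h. Dogs and monkeys via saphenous vein (0.5 mL/kg in 40% HPβCD), femoral-vein blood over 24 h. Acetonitrile protein precipitation, LCMS/MS; noncompartmental parameters from individual animals, n = 3, mean ± SEM.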

[22] = tested on: SK-N-AS; assay: Antitumor activity against human SK-N-AS cells expressing wild type ALK assessed as growth inhibition administered as po bid; type: functional, organism-based
[23] = Volume of distribution in SCID mouse at 1 mg/kg, iv; type: ADME, organism-based; design: dose 1 mg/kg, route intravenous; settings: in vivo; outline: as §3
[24] = biological target: Focal adhesion kinase 1 (Homo sapiens, UniProt Q05397); assay: Inhibition of human FAK
Outline: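 Commercial activity-assay panel of 259 kinases. Each kinase was first screened at 1 μM, and those inhibited by ≥90% went on to full IC50 determination.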

[25] = biological target: Ribosomal protein S6 kinase alpha-3 (Homo sapiens, UniProt P51812); assay: Inhibition of human Rsk2; outline: as §5
[26] = tested on: SH-SY5Y; assay: Antitumor activity against human SH-SY5Y cells expressing ALK mutant R1275Q assessed as growth inhibition administered as po bid; type: functional, organism-based
[27] = AUC (0 to 12 hrs) in rat 30 mg/kg, po; type: ADME, organism-based; design: time < 12 hr, dose 30 mg/kg, route oral; settings: plasma; outline: as §6
[28] = biological target: T1, Ribosomal protein S6 kinase alpha-1; settings: 1 uM
[29] = tested on: Mus musculus; assay: Inhibition of NPM-ALK phosphorylation in human KARPAS299 cells xenografted in SCID mouse tumor at 30 mg/kg, po qd after 12 hrs by immunoblotting; type: functional; settings: KARPAS-299, 12 h
Outline: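 SCID mice bearing sc Karpas-299 xenografts received a single 30 mg/kg oral dose. Phospho- and total NPM-ALK in tumour samples were detected by immunoblotting, and relative NPM-ALK phosphorylation was calculated.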

[30] = Plasma concentration in SCID mouse xenografted with human KARPAS299 cells expressing NPM-ALK at 30 mg/kg, po after 24 hrs by LC-MS/MS analysis; type: ADME, organism-based, KARPAS-299; design: dose 30 mg/kg, route oral; outline: as §1
[31] = biological target: Vascular endothelial growth factor receptor 3 (Homo sapiens, UniProt P35916); assay: Inhibition of human Flt4; outline: as §5
[32] = Tmax in SCID mouse at 10 mg/kg, po; type: ADME, organism-based; design: dose 10 mg/kg, route oral; settings: in vivo
Outline: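 Mouse oral PK: overnight fast, gavage of 100 μL in 100% PEG400; trunk blood from three mice per time point over 6 h; plasma acetonitrile-precipitated and analysed by LCMS/MS, noncompartmental parameters.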

[33] = AUC in CD-1 mouse at 1 mg/kg, iv; type: ADME, organism-based; design: dose 1 mg/kg, route intravenous; settings: plasma; outline: as §2
[34] = biological target: Mitogen-activated protein kinase kinase kinase kinase 2 (Homo sapiens, UniProt Q12851); assay: Inhibition of human GCK; outline: as §5

T1 sequence (Q15418 whole entry): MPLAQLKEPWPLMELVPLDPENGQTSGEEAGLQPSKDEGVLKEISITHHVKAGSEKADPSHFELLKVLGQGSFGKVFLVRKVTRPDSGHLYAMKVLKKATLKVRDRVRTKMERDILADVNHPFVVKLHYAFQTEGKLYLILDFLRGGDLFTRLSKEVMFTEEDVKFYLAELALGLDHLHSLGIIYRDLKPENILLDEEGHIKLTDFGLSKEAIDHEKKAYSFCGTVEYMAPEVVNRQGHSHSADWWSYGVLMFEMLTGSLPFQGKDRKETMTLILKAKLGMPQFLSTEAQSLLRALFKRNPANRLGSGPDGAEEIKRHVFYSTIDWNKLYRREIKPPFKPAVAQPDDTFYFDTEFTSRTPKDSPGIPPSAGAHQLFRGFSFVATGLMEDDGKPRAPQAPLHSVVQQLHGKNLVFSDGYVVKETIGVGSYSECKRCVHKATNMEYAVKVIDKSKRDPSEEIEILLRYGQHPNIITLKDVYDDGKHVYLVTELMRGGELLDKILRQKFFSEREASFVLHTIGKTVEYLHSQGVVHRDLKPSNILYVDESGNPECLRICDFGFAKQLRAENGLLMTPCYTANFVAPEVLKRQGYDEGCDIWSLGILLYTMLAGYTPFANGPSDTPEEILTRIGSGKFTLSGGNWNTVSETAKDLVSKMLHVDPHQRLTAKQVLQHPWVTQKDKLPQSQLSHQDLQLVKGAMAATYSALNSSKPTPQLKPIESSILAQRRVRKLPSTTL
Ribosomal protein S6 kinase alpha-3, sequence (P51812 whole entry): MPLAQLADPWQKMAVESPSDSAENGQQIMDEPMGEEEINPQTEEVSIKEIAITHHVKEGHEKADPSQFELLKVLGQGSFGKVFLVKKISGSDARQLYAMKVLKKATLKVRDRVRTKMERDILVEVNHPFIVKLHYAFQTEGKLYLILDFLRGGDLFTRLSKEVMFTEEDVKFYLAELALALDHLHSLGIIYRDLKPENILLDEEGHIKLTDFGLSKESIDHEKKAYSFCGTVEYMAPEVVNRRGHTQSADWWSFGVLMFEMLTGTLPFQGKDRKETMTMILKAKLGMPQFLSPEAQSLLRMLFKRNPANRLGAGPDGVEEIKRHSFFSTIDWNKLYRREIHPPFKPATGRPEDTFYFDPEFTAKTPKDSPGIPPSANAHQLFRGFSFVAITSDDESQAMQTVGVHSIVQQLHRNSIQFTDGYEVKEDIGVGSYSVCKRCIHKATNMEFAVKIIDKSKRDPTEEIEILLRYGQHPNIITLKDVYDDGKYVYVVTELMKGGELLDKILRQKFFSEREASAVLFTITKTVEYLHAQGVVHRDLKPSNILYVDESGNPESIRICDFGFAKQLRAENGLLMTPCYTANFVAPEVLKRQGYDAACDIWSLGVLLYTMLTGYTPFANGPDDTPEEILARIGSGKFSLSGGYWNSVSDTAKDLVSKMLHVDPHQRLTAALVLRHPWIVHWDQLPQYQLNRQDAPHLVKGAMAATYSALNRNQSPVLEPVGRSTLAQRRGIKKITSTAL
Protein-tyrosine kinase 6, sequence (Q13882 whole entry): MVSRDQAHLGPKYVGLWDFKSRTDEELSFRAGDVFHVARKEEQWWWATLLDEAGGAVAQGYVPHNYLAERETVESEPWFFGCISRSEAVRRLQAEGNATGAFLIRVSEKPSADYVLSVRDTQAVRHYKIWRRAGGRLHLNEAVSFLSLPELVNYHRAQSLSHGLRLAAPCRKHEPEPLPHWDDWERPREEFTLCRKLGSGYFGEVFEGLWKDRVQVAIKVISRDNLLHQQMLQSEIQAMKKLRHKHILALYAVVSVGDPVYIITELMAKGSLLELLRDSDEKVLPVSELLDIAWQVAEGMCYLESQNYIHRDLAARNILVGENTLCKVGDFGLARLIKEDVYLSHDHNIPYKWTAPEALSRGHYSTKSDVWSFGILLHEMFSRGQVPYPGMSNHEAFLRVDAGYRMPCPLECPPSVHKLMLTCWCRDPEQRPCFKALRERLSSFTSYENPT
NUAK family SNF1-like kinase 1 (Homo sapiens), sequence (O60285 whole entry): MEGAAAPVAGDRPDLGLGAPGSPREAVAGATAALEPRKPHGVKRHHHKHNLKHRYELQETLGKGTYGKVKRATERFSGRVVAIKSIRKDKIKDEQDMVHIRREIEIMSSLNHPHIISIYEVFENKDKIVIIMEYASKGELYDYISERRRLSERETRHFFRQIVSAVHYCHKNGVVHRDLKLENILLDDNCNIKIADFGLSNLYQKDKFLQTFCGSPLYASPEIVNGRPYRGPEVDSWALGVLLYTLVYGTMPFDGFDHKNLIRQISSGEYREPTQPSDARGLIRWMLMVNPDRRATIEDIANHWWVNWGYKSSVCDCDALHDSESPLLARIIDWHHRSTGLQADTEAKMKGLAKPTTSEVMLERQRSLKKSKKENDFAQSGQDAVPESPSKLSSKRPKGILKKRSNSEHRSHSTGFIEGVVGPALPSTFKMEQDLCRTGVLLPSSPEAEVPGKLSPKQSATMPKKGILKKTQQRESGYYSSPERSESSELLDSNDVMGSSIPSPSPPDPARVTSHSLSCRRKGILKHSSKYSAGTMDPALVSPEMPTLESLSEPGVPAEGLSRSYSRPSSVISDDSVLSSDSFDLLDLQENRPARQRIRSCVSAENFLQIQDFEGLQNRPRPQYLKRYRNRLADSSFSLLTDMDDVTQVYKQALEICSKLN
Vascular endothelial growth factor receptor 3, sequence (P35916 whole entry): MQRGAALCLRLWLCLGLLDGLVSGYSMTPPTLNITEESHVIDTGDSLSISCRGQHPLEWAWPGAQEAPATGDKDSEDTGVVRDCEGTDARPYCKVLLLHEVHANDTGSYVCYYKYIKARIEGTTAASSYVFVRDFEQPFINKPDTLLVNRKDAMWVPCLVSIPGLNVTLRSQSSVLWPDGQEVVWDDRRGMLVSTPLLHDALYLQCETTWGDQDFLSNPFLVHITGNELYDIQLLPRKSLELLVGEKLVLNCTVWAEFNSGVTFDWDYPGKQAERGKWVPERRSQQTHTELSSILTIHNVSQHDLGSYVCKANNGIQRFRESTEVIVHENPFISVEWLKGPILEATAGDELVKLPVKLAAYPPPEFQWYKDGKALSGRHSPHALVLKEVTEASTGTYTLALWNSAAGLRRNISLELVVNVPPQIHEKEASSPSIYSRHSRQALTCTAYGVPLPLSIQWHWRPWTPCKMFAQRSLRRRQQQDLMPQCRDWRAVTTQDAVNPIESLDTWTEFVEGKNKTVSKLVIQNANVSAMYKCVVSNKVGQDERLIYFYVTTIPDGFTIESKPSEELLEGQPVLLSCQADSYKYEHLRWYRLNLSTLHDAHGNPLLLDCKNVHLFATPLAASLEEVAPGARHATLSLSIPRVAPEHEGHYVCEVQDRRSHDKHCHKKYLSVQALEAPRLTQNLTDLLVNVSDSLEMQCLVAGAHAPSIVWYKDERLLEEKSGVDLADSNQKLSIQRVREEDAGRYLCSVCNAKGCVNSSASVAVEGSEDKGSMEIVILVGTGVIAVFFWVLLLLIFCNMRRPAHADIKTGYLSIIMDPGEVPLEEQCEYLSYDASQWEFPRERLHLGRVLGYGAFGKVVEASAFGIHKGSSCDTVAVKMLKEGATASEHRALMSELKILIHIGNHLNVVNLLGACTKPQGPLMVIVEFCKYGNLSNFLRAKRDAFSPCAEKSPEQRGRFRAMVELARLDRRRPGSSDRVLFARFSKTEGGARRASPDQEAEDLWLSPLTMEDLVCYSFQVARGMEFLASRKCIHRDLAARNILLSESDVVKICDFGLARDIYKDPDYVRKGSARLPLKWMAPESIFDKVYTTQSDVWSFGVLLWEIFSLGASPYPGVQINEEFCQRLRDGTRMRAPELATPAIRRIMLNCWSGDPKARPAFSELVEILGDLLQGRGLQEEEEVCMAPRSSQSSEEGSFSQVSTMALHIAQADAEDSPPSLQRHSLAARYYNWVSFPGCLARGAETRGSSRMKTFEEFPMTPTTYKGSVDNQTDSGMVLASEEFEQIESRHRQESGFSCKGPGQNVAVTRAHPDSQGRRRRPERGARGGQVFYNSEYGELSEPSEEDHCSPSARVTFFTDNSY
Focal adhesion kinase 1, sequence (Q05397 whole entry): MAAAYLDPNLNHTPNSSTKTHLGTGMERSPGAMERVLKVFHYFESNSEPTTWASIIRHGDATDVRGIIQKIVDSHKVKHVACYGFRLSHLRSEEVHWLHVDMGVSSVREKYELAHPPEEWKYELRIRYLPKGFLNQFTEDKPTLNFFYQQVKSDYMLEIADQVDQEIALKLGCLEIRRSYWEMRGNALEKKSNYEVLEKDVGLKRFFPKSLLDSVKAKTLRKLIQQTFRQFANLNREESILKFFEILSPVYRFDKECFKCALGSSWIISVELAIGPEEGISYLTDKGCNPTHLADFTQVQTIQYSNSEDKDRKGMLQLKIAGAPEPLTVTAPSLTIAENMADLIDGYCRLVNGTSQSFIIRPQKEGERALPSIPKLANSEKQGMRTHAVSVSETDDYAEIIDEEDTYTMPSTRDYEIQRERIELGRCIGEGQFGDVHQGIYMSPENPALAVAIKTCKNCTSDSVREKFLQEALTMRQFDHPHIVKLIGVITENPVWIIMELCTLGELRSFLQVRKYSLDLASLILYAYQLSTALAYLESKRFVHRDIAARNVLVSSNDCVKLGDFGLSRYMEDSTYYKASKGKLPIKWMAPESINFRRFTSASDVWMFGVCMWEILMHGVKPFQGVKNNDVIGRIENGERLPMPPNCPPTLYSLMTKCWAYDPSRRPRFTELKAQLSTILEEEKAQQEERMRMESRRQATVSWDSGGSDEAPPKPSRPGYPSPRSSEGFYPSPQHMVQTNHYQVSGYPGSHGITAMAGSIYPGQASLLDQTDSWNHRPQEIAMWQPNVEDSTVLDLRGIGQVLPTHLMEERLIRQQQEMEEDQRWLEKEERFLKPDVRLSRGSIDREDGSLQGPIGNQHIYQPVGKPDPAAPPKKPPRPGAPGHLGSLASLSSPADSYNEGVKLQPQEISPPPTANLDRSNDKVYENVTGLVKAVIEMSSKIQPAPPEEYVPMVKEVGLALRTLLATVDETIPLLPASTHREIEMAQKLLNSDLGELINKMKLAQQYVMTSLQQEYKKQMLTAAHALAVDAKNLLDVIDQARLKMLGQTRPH

concentration at 24 h [1]: 100 ng/g
concentration at 12 h [2]: 1570 ng/mL
half-life [3]: 0.7 h
concentration at 2 h [4]: 2630 ng/g
clearance [5]: 6 mL/min/kg
AUC [6]: 615 ng·h/mL
IC50 [7]: 0.061 µM
inhibition [8]: > 90%
IC50 [9]: 0.073 µM
inhibition [10]: > 90%
half-life [11]: 1.2 h
Cmax [12]: 2250 ng/mL
half-life [13]: 2.4 h
half-life [14]: 1.8 h
half-life [15]: 3.3 h
IC50 [16]: 0.02 µM
AUC [17]: 409 ng·h/mL
AUC(0-t) at 12 h [18]: 24100 ng·h/mL
IC50 [19]: 0.112 µM
bioavailability [20]: 50%
Vd [21]: 8.2 L/kg
Vd [23]: 0.8 L/kg
IC50 [24]: 0.133 µM
IC50 [25]: 0.013 µM
AUC(0-t) at 12 h [27]: 10900 ng·h/mL
inhibition [28]: > 90%
concentration at 24 h [30]: 12 ng/mL
IC50 [31]: 0.048 µM
Tmax [32]: 1 h
AUC [33]: 584 ng·h/mL
IC50 [34]: 0.06 µM
SMILES: COc1c(Nc2ncc(Cl)c(N[C@H]3[C@@H](C(N)=O)[C@@H]4C=C[C@H]3C4)n2)ccc2c1CC[C@@H](N1CCOCC1)CC2
growth inhibition (GI) [22]: inactive
growth inhibition (GI) [26]: Active
inhibition in vivo at 30 mg/kg [29]: > 90%
